SENP8 block-1: SENP8 (human) protease inhibition; Q96LD8; recombinant SENP8, Nedd8 substrate fluorescence; inhibition, % at 20 µM; hit rate 0.64% among 360,000; in the data active = inhibition mostly above about 40%, no sharp cut-off; inactive = mostly below about 27%
Target sequence (Q96LD8 whole entry, looked up): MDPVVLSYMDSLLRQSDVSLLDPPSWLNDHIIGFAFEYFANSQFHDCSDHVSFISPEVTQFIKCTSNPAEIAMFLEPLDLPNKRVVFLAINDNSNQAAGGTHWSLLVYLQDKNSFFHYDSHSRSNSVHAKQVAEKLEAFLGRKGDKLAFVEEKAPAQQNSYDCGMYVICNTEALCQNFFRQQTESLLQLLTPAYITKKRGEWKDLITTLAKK
Apaf1 inhib: blocks human Apaf-1 apoptosome activity | AID 489030 | reconstituted apoptosome caspase-3 activity, DEVD-Rh110 fluorescence | O14727 | hit rate 0.71% among 330,000 | inhibition, % at 20 µM; active = inhibition of at least 40% at 20 µM;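 note: plate controls were DMSO wells for no effect and DEVD-CHO caspase inhibitor wells for full effect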
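Material: cell-free apoptosome with Apaf-1, procaspase-3 and caspase-9; Buffer or medium: Hepes pH 7.5 with detergent and BSA; Reagent: cytochrome c trigger plus (Z-DEVD)2-Rh110 caspase-3 substrate; Times: compound with Apaf-1, dATP, procaspase-3 30 min, then 50 min reaction, room temperature; Technique: Rh110 fluorescence intensity.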
SENP8 block-2: blocks the human protease SENP8; Q96LD8; purified SENP8, Z-RLRGG-aminoluciferin cleavage, luminescence; inhibition, % at 10 µM; hit rate 1.2% among 330,000; in the data active = inhibition above about 50%
UBC13 inh: human UBC13 polyubiquitination inhibition | P61088 | UBC13 polyubiquitin chain formation, TR-FRET | inhibition, % at 20 µM | hit rate 0.47% among 330,000 | AID 485273; in the data active = inhibition above about 45%, passing the limit was not always enough
Target sequence (P61088 whole entry, looked up): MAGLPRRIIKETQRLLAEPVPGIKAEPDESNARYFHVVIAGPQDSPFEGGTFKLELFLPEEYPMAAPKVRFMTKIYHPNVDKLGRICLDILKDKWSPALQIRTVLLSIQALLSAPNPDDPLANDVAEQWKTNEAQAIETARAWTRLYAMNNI
SENP7 inh: inhibitors of human SENP7 protease; recombinant SENP7, Z-RLRGG-aminoluciferin luminescence, 40 min; inhibition, % at 5 µM; hit rate 1.5% among 330,000;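 active = inhibition above about 50% at the single test dose, limit read from the data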;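 note: plate controls were DMSO with enzyme for no effect and no enzyme buffer wells for full effect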
Target sequence (Q9BQF6 706-1050 limits assumed): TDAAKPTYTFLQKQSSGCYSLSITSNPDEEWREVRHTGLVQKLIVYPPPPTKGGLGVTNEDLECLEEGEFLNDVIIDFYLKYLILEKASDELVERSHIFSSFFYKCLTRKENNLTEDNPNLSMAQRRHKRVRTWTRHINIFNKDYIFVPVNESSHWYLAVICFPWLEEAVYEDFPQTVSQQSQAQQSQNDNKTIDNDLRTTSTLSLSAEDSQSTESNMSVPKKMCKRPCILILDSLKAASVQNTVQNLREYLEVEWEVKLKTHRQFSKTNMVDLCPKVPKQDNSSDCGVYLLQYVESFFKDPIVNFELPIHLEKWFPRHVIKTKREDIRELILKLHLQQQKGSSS
SENP6 block: SENP6 protease inhibition. Q9GZR1. Recombinant SENP6 catalytic domain, aminoluciferin luminescence. inhibition, % at 10 µM. hit rate 1.8% among 330,000. AID 2599;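 active = inhibition above about 50% at the single tested dose, limit read from the data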;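 note: plate controls were DMSO wells with enzyme for no effect and DMSO wells lacking enzyme for full effect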
Casp3 UBC13 ctr: caspase-3 inhibition (UBC13 counter-screen); hit rate 4% among 1,400; Recombinant caspase-3, Caspase-Glo 3/7 luminescence, 60 min; shares compounds with UBC13 inh; inhibition, % at 20 µM;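 active = mean inhibition across replicates above about 26%, limit read from the data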;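 note: plate controls were DMSO with caspase-3 for no effect and DMSO wells lacking enzyme for full effect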
UBC13 confirm: confirmation of human UBC13 polyubiquitin inhibitors. shares compounds with UBC13 inh. UBC13 polyubiquitination, TR-FRET, biochemical. inhibition, % at 10 µM. hit rate 68% among 1,400. AID 488859; in the data active = inhibition above about 45%
An asterisk follows results filed as active; ? = inconclusive; / = not tested or not shown. Sampled rows, rich in hits. Any-hit rate of the full collection: about 3.1%.

SMILES | SENP8 block-1 | Apaf1 inhib | SENP8 block-2 | UBC13 inh | SENP7 inh | SENP6 block | Casp3 UBC13 ctr | UBC13 confirm
CN(CCNC(=O)CCCOc1cc(=O)n(C)c2ccccc12)Cc1ccccc1 | 1.6 | 6.9 | 3.3 | 50.9* | 2.3 | 14.3 | 3.9 | 68.3*
O=C(Nc1ccc(F)cc1)C(c1ccnc2ccccc12)N1CCN(c2cccc(C(F)(F)F)n2)CC1 (stereo not drawn) | 6.4 | / | / | / | / | / | / | /
COc1ccc(C(C)(NC(C)=O)c2nc(-c3cccc(F)c3)cs2)cc1 (stereo not drawn) | 11.5 | / | / | / | / | / | / | /
CSc1ccc(/C=N/Nc2cccc(C(=O)O)c2)cc1 | -110.3 | / | / | / | / | / | / | /
CCOc1ccc(NC(=O)CCCOc2cc(=O)n(C)c3ccccc23)cc1 | 14.4 | 1.4 | 6.3 | 73.8* | 4.0 | 4.0 | 3.8 | 76.1*
CC(C)(C)NCc1cc(Br)ccc1OCc1cccs1 | 11.0 | -16.2 | 0.7 | 66.0* | -2.2 | -33.3 | 1.4 | 17.7
N#Cc1ccc(OCC(=O)NNC(=S)NC(=O)C2CC2)cc1 | 7.0 | -3.2 | 8.5 | 105.5* | 1.4 | 0.0 | -1.3 | 101.5*
CCOc1ccc(-c2csc(NC(=O)c3cccc(N4C(=O)CCC4=O)c3)n2)cc1 | -17.2 | -15.5 | 2.7 | 57.8* | 1.8 | -8.5 | -1.5 | ?
COc1cc2[nH]c3c(N4CCN(c5ccc(Cl)cc5)CC4)ncnc3c2cc1OC | -262.8 | 0.2 | -4.8 | 51.4* | 4.5 | -1.7 | 1.9 | 33.3
O=C1c2cccc3cccc(c23)C(=O)N1CC1CCN(CC(O)COc2ccc3ccccc3c2)CC1 (stereo not drawn) | -136.1 | 36.3 | -4.3 | 79.0* | -2.6 | -6.3 | -0.7 | 85.2*
CNCCC(Oc1ccc(C(F)(F)F)cc1)c1ccccc1 (stereo not drawn) | 7.5 | 29.4 | 0.3 | 49.8* | 3.4 | -6.4 | -5.5 | 36.3
Clc1ccc(OCc2cn3ccccc3n2)c2ncccc12 | -60.3 | 0.7 | -0.8 | -8.2 | 0.5 | -7.8 | / | /
CSc1nc(N2CCOCC2)c2c(c1C#N)CCCCC2 | -73.5 | 13.4 | 3.4 | 52.6* | 0.7 | -4.0 | 0.6 | ?
Cc1c(C(=O)Nc2nc3ccccc3[nH]2)oc2ccc(Br)cc12 | -158.4 | 13.5 | -3.9 | -2.6 | 47.7 | -27.6 | / | /
O=c1ccc(S(=O)(=O)N2CCCC2)c[nH]1 | 12.1 | -8.5 | -3.1 | 6.5 | 7.4 | -4.1 | / | /
CC(C)c1ccc(NC(=O)C[n+]2ccn(C3=C([O-])c4ccccc4C3=O)c2)cc1 | 23.8 | 24.5 | 7.5 | 56.3* | 15.8 | 36.1 | -4.0 | 46.9*
CCc1ccc(N(C(=O)c2snc(C(N)=O)c2N)C(C(=O)NC2CCCC2)c2ccco2)cc1 (stereo not drawn) | -277.3 | 7.6 | 1.8 | 63.4* | 8.4 | -9.4 | 0.0 | 67.0*
N#C[C@H]1C(O)C(O)c2ccccc2N1C(=O)c1ccccc1 (stereo partly drawn) | 1.9 | -1.4 | -14.8 | 58.1* | 10.2 | -12.6 | 3.4 | 8.8
CC12CCC3C(CCC4CC(O)CCC43C)C1CC(=O)C2 (stereo not drawn) | 1.1 | / | / | / | / | / | / | /
CC(=O)Nc1ccc(/C=C/c2nc3ccccc3[nH]c2=O)cc1 | -184.0 | -14.4 | -7.7 | -4.6 | -2.7 | 13.3 | / | /
O=C1/C(=C/c2cccc([N+](=O)[O-])c2)CCc2ccccc21 | 14.1 | 13.8 | -0.1 | 15.1 | -11.3 | 41.7 | / | /
O=C(NCC1CCCCC1)C1(CC2CC(c3cccc(Br)c3)=NO2)CCNCC1 (stereo not drawn) | 15.4 | 23.4 | 7.1 | 50.6* | 5.2 | -2.8 | 4.6 | 52.3*
NC(=O)c1nsc(C(=O)N(c2cccc(F)c2)C(C(=O)NC2CCCC2)c2ccc(O)cc2)c1N (stereo not drawn) | -272.8 | 9.7 | -4.2 | 48.1* | 3.3 | 6.5 | -1.3 | 51.2*
CCCN1CCN(CCCNC(=O)c2cc3c(s2)-c2c(C)cccc2OC3)CC1 | -295.4 | 18.1 | 8.1 | 48.6* | -1.3 | -1.6 | -0.9 | 57.0*
N#Cc1c(N)[nH]c(C(=O)c2ccccc2)c1-c1ccc(Cl)cc1 | 10.0 | / | / | / | / | / | / | /
SMILES | SENP8 block-1 | Apaf1 inhib | SENP8 block-2 | UBC13 inh | SENP7 inh | SENP6 block | Casp3 UBC13 ctr | UBC13 confirm
O=C(NC(=S)Nc1ccc(S(=O)(=O)Nc2nccs2)cc1)c1cccnc1 | 22.7 | 10.6 | 2.8 | 0.0 | 5.3 | -7.3 | / | /
O=C(c1cccc(S(=O)(=O)N2CCCC2)c1)N1CCCC(C(F)(F)F)C1 (stereo not drawn) | 3.0 | 20.6 | 8.1 | 72.7* | -0.5 | 2.4 | -3.0 | 108.6*
CCn1c(=O)cc(SCC(=O)NCCCN2CCN(c3ccccc3F)CC2)c2ccccc21 | -10.9 | -6.4 | -5.3 | 58.2* | -5.3 | -16.3 | -2.7 | ?
COc1cc(C2CC(=O)Oc3c(C(CCN4CCCC(C)C4)c4ccc(N(C)C)cc4)c(OC)cc(OC)c32)cc(OC)c1OC (stereo not drawn) | 12.8 | 14.8 | 2.8 | 29.2 | -0.5 | -6.4 | / | /
CCN(CC)C(=O)CSc1ncnc2sccc12 | 1.1 | -12.5 | -6.5 | 3.2 | -7.3 | -1.6 | / | /
NC(=O)c1cccc(-c2ccnc3c2CC(C(=O)NCc2ccccc2)O3)c1 (stereo not drawn) | 2.6 | / | / | / | / | / | / | /
Cc1ccc(S(=O)(=O)NC(=O)C2(C)CCN2C(=O)Cc2ccc(Cl)cc2Cl)nc1 (stereo not drawn) | 12.6 | / | / | / | / | / | / | /
CC(=O)n1cc([C@H]2C=C(C(=O)Nc3ccccc3)O[C@@H](OCCCCO)C2)c2ccccc21 | -26.7 | 12.5 | -4.2 | 69.4* | 2.5 | -4.9 | 2.4 | 44.8
Cc1nc(Nc2cnc(/C=C/c3cc(C(=O)Nc4cccc(C(F)(F)F)c4)ccc3C)cn2)cc(N2CCNCC2)n1 | / | 74.7* | -4.0 | 88.4* | -4.0 | -11.5 | 4.7 | 115.6*
C(=C\c1ccccc1)/CN1CCN(C(c2nnnn2Cc2ccccc2)C2CC2)CC1 (stereo not drawn) | 9.2 | / | / | / | / | / | / | /

High-throughput results from PubChem BioAssay.
